Test results from ChEMBL document CHEMBL1135995, “Structure-activity relationships of methoctramine-related polyamines as muscular nicotinic receptor noncompetitive antagonists. 3. Effect of inserting the tetraamine backbone into a macrocyclic structure” (J Med Chem, 2002).

Key:
[1] = Antagonist activity against Nicotinic acetylcholine receptor (nAChR) of isolated Frog rectus Abdominis Muscle; type: functional, tissue-based; conditions: Amphibia
[2] = target: Acetylcholine receptor (Torpedo californica) (UniProt P02710+P02712+P02718+P02714); experiment: Antagonist activity against Nicotinic acetylcholine receptor (nAChR) of isolated Torpedo; type: functional
Summary of the method: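 Ethidium fluorescence displacement used nAChR-rich membranes from frozen Torpedo californica electric organ (1 µM receptor) with ethidium 7 µM and carbachol 1 mM in 50 mM NaPi, pH 7.4. Competing ligand was added stepwise, with excitation at 480 nm and emission read at 540-740 nm. Kapp was derived by a logarithmic formula (Herz et al.).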

[3] = target: Muscarinic acetylcholine receptor M3 (Cavia porcellus) (UniProt Q8VH26); experiment: Antagonist activity against Muscarinic acetylcholine receptor M3 of isolated Guinea Pig Longitudinal ileum; type: functional, tissue-based
Summary of the method: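 Guinea pig terminal ileum longitudinal muscle (2 cm segments) in PSS, with tension recorded isotonically. After ≥30 min equilibration, APE curves (0.01-0.5 µM) were run at 30 min intervals, the second serving as control. A new curve followed 60 min antagonist incubation, with the antagonist at a single 5 µM concentration in triplicate. EC50 was estimated graphically, with untreated parallel tissues as controls.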

[4] = system: Muscarinic acetylcholine receptor M2 (Cavia porcellus); experiment: Antagonist activity against Muscarinic acetylcholine receptor M2 of isolated Guinea Pig Left artium
Acetylcholinesterase = Acetylcholinesterase (Homo sapiens, UniProt P22303); experiment: Inhibitory activity on Acetylcholinesterase (AChE) from human erythrocytes
[5] = target: T1, Acetylcholine receptor subunit delta (Torpedo californica) (UniProt P02718); conditions: fish
T1 sequence (whole entry): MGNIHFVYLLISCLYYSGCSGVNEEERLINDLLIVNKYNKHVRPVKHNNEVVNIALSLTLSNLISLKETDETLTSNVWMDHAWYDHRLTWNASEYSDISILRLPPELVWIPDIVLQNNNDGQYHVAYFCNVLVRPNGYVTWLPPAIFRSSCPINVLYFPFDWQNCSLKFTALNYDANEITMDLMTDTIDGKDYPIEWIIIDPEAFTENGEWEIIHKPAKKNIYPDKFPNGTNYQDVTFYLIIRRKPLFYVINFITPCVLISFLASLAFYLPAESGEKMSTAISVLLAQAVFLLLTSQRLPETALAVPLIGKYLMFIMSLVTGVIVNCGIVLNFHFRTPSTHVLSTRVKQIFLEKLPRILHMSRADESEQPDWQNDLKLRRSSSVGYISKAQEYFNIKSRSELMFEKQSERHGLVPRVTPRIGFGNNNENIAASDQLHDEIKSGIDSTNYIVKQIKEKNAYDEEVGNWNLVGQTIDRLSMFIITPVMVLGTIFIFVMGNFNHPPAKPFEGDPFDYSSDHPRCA

Sequence of Muscarinic acetylcholine receptor M3 (Cavia porcellus) (Q8VH26 1-587): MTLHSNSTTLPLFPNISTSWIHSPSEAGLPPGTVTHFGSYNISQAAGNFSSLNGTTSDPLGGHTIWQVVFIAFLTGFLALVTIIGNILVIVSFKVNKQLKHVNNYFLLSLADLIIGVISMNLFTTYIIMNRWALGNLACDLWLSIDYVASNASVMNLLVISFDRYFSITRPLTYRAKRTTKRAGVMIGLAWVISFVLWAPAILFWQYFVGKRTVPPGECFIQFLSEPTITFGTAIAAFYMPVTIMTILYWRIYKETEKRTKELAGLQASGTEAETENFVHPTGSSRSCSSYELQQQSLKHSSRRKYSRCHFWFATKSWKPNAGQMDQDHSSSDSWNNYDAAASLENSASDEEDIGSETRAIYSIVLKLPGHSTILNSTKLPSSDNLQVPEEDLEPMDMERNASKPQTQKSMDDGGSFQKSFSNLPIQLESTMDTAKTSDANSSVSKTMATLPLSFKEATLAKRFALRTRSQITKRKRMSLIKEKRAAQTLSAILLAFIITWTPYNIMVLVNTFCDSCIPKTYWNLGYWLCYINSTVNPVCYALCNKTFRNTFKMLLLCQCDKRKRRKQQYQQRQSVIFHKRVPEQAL
Sequence of Acetylcholinesterase (P22303 whole entry): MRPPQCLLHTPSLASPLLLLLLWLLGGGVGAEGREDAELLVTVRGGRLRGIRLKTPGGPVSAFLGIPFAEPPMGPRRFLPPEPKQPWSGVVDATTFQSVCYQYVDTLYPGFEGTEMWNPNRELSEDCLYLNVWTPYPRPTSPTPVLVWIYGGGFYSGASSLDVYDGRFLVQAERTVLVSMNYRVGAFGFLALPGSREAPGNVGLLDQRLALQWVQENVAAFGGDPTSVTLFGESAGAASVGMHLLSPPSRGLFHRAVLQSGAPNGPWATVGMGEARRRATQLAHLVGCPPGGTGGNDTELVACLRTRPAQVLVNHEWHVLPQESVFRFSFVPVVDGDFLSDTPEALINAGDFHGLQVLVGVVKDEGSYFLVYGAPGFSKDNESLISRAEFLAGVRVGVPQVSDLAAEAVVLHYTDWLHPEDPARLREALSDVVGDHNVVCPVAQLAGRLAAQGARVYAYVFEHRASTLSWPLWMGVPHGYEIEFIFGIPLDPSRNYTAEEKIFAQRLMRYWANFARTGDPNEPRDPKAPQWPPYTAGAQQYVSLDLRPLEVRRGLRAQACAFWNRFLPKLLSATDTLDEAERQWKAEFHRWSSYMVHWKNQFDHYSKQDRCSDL

IC50 [1] [µM] | pKapp [2] | pKB [3] | pKapp [5] | SMILES | pKB [4] | IC50 (Acetylcholinesterase) [µM]
0.447 | 6.35 | – | – | COc1ccccc1CN1CCCCCCN(C)CCCCCCCCN(C)CCCCCCN(Cc2ccccc2OC)Cc2ccc(cc2)-c2ccc(cc2)C1 | – | –
– | 5.66 | 5.98 | – | COc1ccccc1CNCCCCCCNCCCCCCCCCCCCNCCCCCCNCc1ccccc1OC | 7.35 | –
3.47 | 6.43 | – | – | COc1ccccc1CN1CCCCCCN(C)CCCCCCCCN(C)CCCCCCN(Cc2ccccc2OC)Cc2ccc(cc2)C1 | – | –
0.191 | 6.26 | < 5 | – | COc1ccccc1CN1CCCCCCCCN(Cc2ccccc2OC)CCCCCCNCc2ccc(cc2)Cc2ccc(cc2)CNCCCCCC1 | – | –
1.17 | 6.21 | 6.14 | – | COc1ccccc1CNCCCCCCNCCCCCCCCNCCCCCCNCc1ccccc1OC [METHOCTRAMINE] | – | –
0.501 | 6.35 | < 5 | – | COc1ccccc1CNCCCCCCNCc1ccc(-c2ccc(-c3ccc(CNCCCCCCNCc4ccccc4OC)cc3)cc2)cc1 | < 5 | –
0.324 | – | – | 6.01 | COc1ccccc1CN1CCCCCCCCN(Cc2ccccc2OC)CCCCCCNCc2ccc(cc2)CNCCCCCC1 | – | –
4.27 | < 4 | – | – | CN1CCCCCCCCN(C)CCCCCCNCc2ccc(cc2)-c2ccc(cc2)CNCCCCCC1 | – | –
1.2 | – | – | 5.48 | COc1ccccc1CN1CCCCCCCCN(Cc2ccccc2OC)CCCCCCNCc2ccc(cc2)-c2ccc(cc2)CNCCCCCC1 | – | –
0.229 | 6.21 | < 5 | – | COc1ccccc1CN1CCCCCCN(C)CCCCCCCCN(C)CCCCCCN(Cc2ccccc2OC)Cc2ccc(cc2)Cc2ccc(cc2)C1 | < 5 | –
0.331 | – | – | 6.4 | COc1ccccc1CN(CCCCCCN)CCCCCCCCN(CCCCCCN)Cc1ccccc1OC | – | –

SMILES | IC50 [1] [µM] | pKapp [2] | pKB [3] | pKapp [5] | pKB [4] | IC50 (Acetylcholinesterase) [µM]
COc1ccccc1CN1CCCCCC(=O)N(C)CCCCCCCCN(C)C(=O)CCCCCN(Cc2ccccc2OC)Cc2ccc(cc2)-c2ccc(cc2)C1 | 0.525 | 5.1 | – | – | – | 53.7
COc1ccccc1CN(CCCCCCCCN(Cc1ccccc1OC)C(=O)CCCCCN)C(=O)CCCCCN | 0.158 | 6.46 | – | – | – | 33.1
COc1ccccc1CN1CCCCCCCCN(Cc2ccccc2OC)C(=O)CCCCCNCc2ccc(cc2)-c2ccc(cc2)CNCCCCCC1=O | 0.589 | 6.64 | < 5 | – | < 5 | 3.39
COc1ccccc1CN(C)CCCCCC(=O)N(C)CCCCCCCCN(C)C(=O)CCCCCN(C)Cc1ccccc1OC | – | 4.99 | 5.55 | – | 6.39 | –
COc1ccccc1CN1CCCCCCCCN(Cc2ccccc2OC)C(=O)CCCCCNCc2ccc(cc2)CNCCCCCC1=O | 0.17 | 6.47 | < 5 | – | < 5 | 1.41
